Apaf1 inhib = inhibitors of human Apaf-1 apoptosome | O14727 | reconstituted apoptosome caspase-3 activity, DEVD-Rh110 fluorescence | inhibition, % at 20 µM | hit rate 0.71% among 330,000 | AID 489030; active = inhibition of at least 40% at 20 µM;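 note: plate controls were DMSO wells for no effect and DEVD-CHO caspase inhibitor wells for full effect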
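System: reconstituted apoptosome with Apaf-1, cytochrome c, caspase-9, procaspase-3, dATP; Signal: Rh110 fluorescence intensity; Schedule: 30 min compound preincubation, 50 min activation, room temperature; Reagent: cytochrome c trigger plus (Z-DEVD)2-Rh110 caspase-3 substrate.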
hiPSC survival = increases survival of single human iPS cells | hiPSC single-cell survival, ATPlite luminescence; 100% = ROCK inhibitor wells, 0% = DMSO | survival enhancement, % at 20 µM | hit rate 0.044% among 360,000 | AID 602274; in the data active = survival enhancement above about 18%;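 note: cells exposed to compounds for 16 hours before the ATP read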
Granule exo inh = lytic granule exocytosis inhibition; inhibition, % at 10 µM; hit rate 0.66% among 360,000; TALL-104 LAMP-1 surface exposure, flow cytometry; cells stimulated with thapsigargin and PMA;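 active = inhibition above about 55%, limit read from the data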
beta cell repl = induces beta-cell replication in MIN6 cells; proliferation, % at 10 µM; MIN6 cells proliferation, ATPlite luminescence, 48 h; cells starved in 0.2% serum; 100% = growth in 10% serum; hit rate 0.29% among 330,000;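 active = compounds whose signal lies at least 3.5 SD above the mean of all wells on their plate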;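 note: 0% = DMSO-treated cells in low-serum medium and 100% = 10% serum control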
UBC13 inh = blocks human UBC13 polyubiquitin chain formation. TR-FRET. inhibition, % at 20 µM. hit rate 0.47% among 330,000. AID 485273; in the data active = inhibition above about 45%, passing the limit was not always enough
Target sequence (P61088 whole entry, looked up): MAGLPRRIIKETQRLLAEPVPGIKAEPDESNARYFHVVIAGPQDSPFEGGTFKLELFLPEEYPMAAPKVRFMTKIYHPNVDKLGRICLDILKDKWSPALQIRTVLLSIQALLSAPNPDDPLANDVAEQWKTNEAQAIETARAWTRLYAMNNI
MPTP block = inhibitors of mitochondrial permeability transition pore | isolated mouse mitochondria, Ca2+ swelling absorbance, 30 min | inhibition, % at 10 µM | hit rate 1.4% among 360,000;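 active = inhibition of 50% or more, scaled per plate between neutral and stimulator controls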;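 note: 0% = DMSO wells given calcium and 100% = 1 mM EGTA wells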
MPTP counter = Rhodamine 123 counter-screen of mitochondrial pore hits. shares compounds with MPTP block. isolated mitochondria, membrane potential, Rhodamine 123 fluorescence. inhibition, % at 10 µM. hit rate 78% among 5,000. AID 624504; in the data active = inhibition above about 22%;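 note: 0% = DMSO vehicle and 100% = positive control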
MPTP abs DR = MPTP inhibition, dose response swelling confirmation; shares compounds with MPTP block; isolated mitochondria swelling, absorbance; hit rate 58% among 780; IC50, µM; in the data active = IC50 below about 20 µM
MPTP cs DR = MPTP inhibitor counter-screen activity, dose response | shares compounds with MPTP block | isolated mitochondria counterscreen, fluorescence read-out | IC50, µM | hit rate 49% among 780 | AID 651564; in the data active = IC50 below about 80 µM
The depositor's hits bear a star; i = inactive; . = no result shown. Compounds with a hit are over-represented: about 3% of the library has one in this group of screens.

SMILES | Apaf1 inhib | hiPSC survival | Granule exo inh | beta cell repl | UBC13 inh | MPTP block | MPTP counter | others
CC(=O)c1ccc(N2CCN(S(=O)(=O)c3ccc4c(c3)CC(C)N4C(=O)C3CC3)CC2)cc1 (stereo not drawn) | 3 | 0 | 14 | -5 | 10 | 97* | 108*
COc1cc2sc(-c3ccccc3OC)c(-c3ccc(OCCN4CCOCC4)cc3)c2cc1OC | 27 | 0 | 18 | . | . | -2 | .
CCOC(=O)C1CCN(S(=O)(=O)c2c[nH]c(=O)[nH]c2=O)CC1 | 1 | 1 | 1 | 11 | 3 | -2 | .
O=C(CCn1c(=O)c2cccn2c2cccnc21)N1CCN(c2cccc(Cl)c2)CC1 | 23 | 0 | 8 | -3 | -1 | -1 | .
O=C(COc1ccc(Br)cc1)Nc1ccncc1 | 2 | 0 | -2 | 2 | 3 | 55* | 58*
Cc1csc(SCC(=O)Nc2nc(-c3ccccc3)cs2)n1 | 19 | 3 | 2 | 0 | 1 | 0 | .
CCC(=O)c1ccc2c(c1)N(CCCN(C)C)c1ccccc1S2 | 29 | -4 | 6 | -8 | 36 | 72* | -15
O=C(Nc1cccc(Cl)c1)Nc1ccc2c(c1)OCO2 | 9 | -3 | 3 | -3 | 0 | 100* | 85*
O=C(C1CCC1)N1CCN(c2ccnc3cc(Cl)ccc23)CC1 | -9 | 0 | 2 | -1 | 0 | 11 | .
Cc1nc2c(OCc3ccc(Cl)cc3Cl)cccn2c1N(C)Cc1cccs1 | . | -2 | 22 | . | . | 72* | 87*
COc1ccc(-c2sc3ccccc3c2C#CCO)cc1 | 25 | -2 | -1 | -6 | 17 | 0 | .
O=C(Nc1cc(Cl)cc(Cl)c1)c1cccc(OC(F)F)c1 | 3 | 5 | 6 | -6 | -8 | 96* | 96*
CC(CN1CCN(C/C=C/c2ccccc2)CC1)c1ccccc1 (stereo not drawn) | -3 | 0 | 42 | -1 | -2 | 0 | .
COc1ccc(OC(F)(F)F)cc1CC1(C)C(=O)Nc2ccc(S(=O)(=O)NC3CCCCC3)cc21 (stereo not drawn) | . | 7 | 0 | . | . | 1 | .
COCCCNCCCOc1ccc(Cl)cc1C(C)(C)C | 4 | -1 | 4 | 0 | 33 | 82* | -15 | MPTP abs DR=6*;MPTP cs DR=>80
Cc1ccc(SCC(=O)Nc2cc([N+](=O)[O-])ccc2O)cc1 | 5 | -1 | 3 | -5 | -22 | 102* | 99*
CN1C(=O)c2cccc(NCCCCCCN3C(=O)c4ccccc4C3=O)c2C1=O | 18 | 2 | -3 | -4 | 7 | 108* | 94*
O=C(CCc1ccccc1)NC(NC(=S)Nc1ccc(Br)cc1)C(Cl)(Cl)Cl (stereo not drawn) | 1 | 0 | 0 | -4 | -21 | 81* | 81*
CC(=O)N(C1=C(N)C(=O)c2ccccc2C1=O)C(C)C | 35 | -2 | 0 | 0 | -36 | 1 | .
COc1ccccc1C(=O)NCC(=O)OCc1nnc(-c2ccccc2)o1 | . | 7 | -4 | . | . | 0 | .
Cn1nc(C(C)(C)C)cc1NC(=O)Nc1cc(Cl)cc(Cl)c1 | 3 | 0 | -20 | -4 | 15 | 84* | 73*
O=C(Nc1ccc([N+](=O)[O-])cc1)Nc1ccon1 | 4 | 0 | 9 | -5 | -3 | 58* | 99*
CC1=CC(C)(C)n2c(O)c(N=NC(N)=S)c3c(C)ccc1c32 | -5 | 3 | -4 | 0 | 19 | 2 | .
CC(C)C[C@@H](CN1CCC[C@@H]1CN1C(=O)C(=O)NC[C@@H]1Cc1ccccc1)N1C[C@H](Cc2ccc(O)cc2)N(CCc2ccccc2)C(=O)C1=O | . | 0 | 1 | . | . | 0 | .
CCOC(=O)c1ccc(NC(=S)NCCC2=CCCCC2)cc1 | 15 | 0 | -2 | -5 | -3 | 77* | 86*
SMILES | Apaf1 inhib | hiPSC survival | Granule exo inh | beta cell repl | UBC13 inh | MPTP block | MPTP counter | others
COC(=O)C1=C(C)NC(C)=C(C(=O)OC)C1c1ccc(-c2cccc(Cl)c2Cl)o1 | 5 | -1 | 3 | -3 | 9 | 82* | 2 | MPTP abs DR=>100;MPTP cs DR=>80
COc1cccc(NC(=O)N2CCc3nc(NCc4cccc(Oc5ccccc5)c4)ncc3C2)c1 | . | -1 | 3 | . | . | 2 | .
COc1ccccc1-c1nnc(SCC(=O)NNC(=O)c2ccccc2F)n1C | 9 | 0 | 4 | 0 | 3 | -1 | .
O=c1oc2cc(O)ccc2cc1-c1nc2c(s1)CCc1ccccc1-2 | . | 2 | 7 | . | . | 89* | 84*
COc1ccccc1CNC(=S)NCc1ccc(F)cc1 | 14 | 0 | -1 | -5 | -5 | 3 | .
CCC(NC(=O)Nc1nccs1)(C(F)(F)F)C(F)(F)F | -12 | -2 | -3 | -2 | 6 | 1 | .
CCOc1ccc(N/N=C(/C#N)C(N)=O)cc1 | -14 | 0 | -2 | 0 | 8 | 1 | .
CCOC(=O)C1=C(O)c2ccccc2C(=O)/C1=C\c1ccc(CC)cc1 | . | -1 | 102* | . | . | 67* | 77*
COc1ccc(C(=O)C[n+]2cccc(C)c2C)cc1[N+](=O)[O-] | -5 | 0 | 9 | -1 | -3 | -1 | .
O=C(/C(N=Nc1cccc(C(F)(F)F)c1)=C(/O)c1cccs1)C(F)(F)F | 16 | 0 | 8 | -4 | -14 | 86* | 82*
CC1(C(=O)NCCc2c[nH]c3ccccc23)CCN1CC1CCCCC1 (stereo not drawn) | . | 4 | -7 | . | . | 2 | .
CN(C)c1ccc(/C=C/C=C2/SC(=S)N(c3ccccc3)C2=O)cc1 | 17 | 0 | 9 | 0 | -179 | 58* | -23
Cc1nc2c(OCc3cccc(Cl)c3)cccn2c1N(C)Cc1cccs1 | . | -2 | 22 | . | . | 71* | 86*
CC1(C)Cc2c(sc(NC(=O)COc3ccc(Cl)cc3)c2C(N)=O)C(C)(C)N1 | 21 | 0 | 26 | -6 | 30 | 0 | .
O=[N+]([O-])c1ccc(C2=NN(CCO)C(=Nc3ccc(OC(F)(F)F)cc3)SC2)cc1 | -2 | -1 | 37 | -4 | 9 | 54* | 53*
COc1ccc(Cl)cc1N1CCN(CCNC(=O)Nc2ccccc2C)CC1 | -3 | 0 | 6 | -2 | 17 | 94* | -7 | MPTP abs DR=i;MPTP cs DR=32*
O=C(NCC1COc2ccccc2O1)c1ccc(F)c(S(=O)(=O)N2CCOCC2)c1 (stereo not drawn) | 3 | 1 | 8 | -4 | 0 | 1 | .
CCc1ccc(NC(=O)C2CCCN2c2nn3c(=O)cc(C)nc3s2)cc1 (stereo not drawn) | 6 | 1 | -1 | -2 | 5 | -2 | .
COc1cccc(C(=O)NCC2(c3ccccc3)CCCC2)c1 | 10 | 4 | -1 | 2 | -4 | -1 | .

Assay outcomes (PubChem)
